Source: ChEMBL document CHEMBL1140227, “Histone deacetylase inhibitors through click chemistry” (J Med Chem, 2008)

Key:
Type in all cases: functional
HL-60(TB) = assay: Growth inhibition of human HL-60(TB) cells at 10 uM relative to control; settings: read-out: INH
How it was run: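 Single-dose cell line screen run by the NCI (NIH) in its human cancer cell line panel, which includes the leukemia line HL-60(TB). Percent growth inhibition was calculated by comparison with untreated samples.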

HT-29 = assay: Growth inhibition of human HT-29 cells at 10 uM relative to control; settings: values are per cent of control
How it was run: (§1)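 Single-dose preliminary screen in the NCI human cancer cell line panel, run by the NIH. Percent inhibition of cell line growth was calculated by comparison with untreated samples.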

DU-145 = assay: Growth inhibition of human DU145 cells at 10 uM relative to control; settings: values are per cent of control; how it was run: as §1
SN12C = assay: Growth inhibition of human SN12C cells at 10 uM relative to control; settings: values are per cent of control; how it was run: as §1
CCRF-CEM = assay: Growth inhibition of human CCRF-CEM cells at 10 uM relative to control; settings: values are per cent of control; how it was run: as §1
NCI/ADR-RES = assay: Growth inhibition of human NCI/ADR-RES cells at 10 uM relative to control; settings: values are per cent of control; how it was run: as §1
SNB-19 = assay: Growth inhibition of human SNB19 cells at 10 uM relative to control; settings: values are per cent of control; how it was run: as §1
HCT-15 = assay: Growth inhibition of human HCT15 cells at 10 uM relative to control; settings: values are per cent of control; how it was run: as §1
SNB-75 = assay: Growth inhibition of human SNB75 cells at 10 uM relative to control; settings: values are per cent of control
How it was run: (§2)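 Single-dose NCI human tumour cell line screen, run by the NIH. Percent inhibition of cell line growth was calculated by comparison with untreated samples.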

NCI-H226 = assay: Growth inhibition of human NCI-H226 cells at 10 uM relative to control; settings: values are per cent of control; how it was run: as §1
HCC 2998 = assay: Growth inhibition of human HCC2998 cells at 10 uM relative to control; settings: values are per cent of control; how it was run: as §1
A549 = assay: Growth inhibition of human A549 cells at 10 uM relative to control; settings: values are per cent of control; how it was run: as §1
U-251 = assay: Growth inhibition of human U251 cells at 10 uM relative to control; settings: values are per cent of control; how it was run: as §2
NCI-H460 = assay: Growth inhibition of human NCI-H460 cells at 10 uM relative to control; settings: values are per cent of control; how it was run: as §1
BT-549 = assay: Growth inhibition of human BT549 cells at 10 uM relative to control; settings: values are per cent of control; how it was run: as §1
OVCAR-4 = assay: Growth inhibition of human OVCAR4 cells at 10 uM relative to control; settings: values are per cent of control; how it was run: as §1
LOX IMVI = assay: Growth inhibition of human LOXIMVI cells at 10 uM relative to control; settings: values are per cent of control; how it was run: as §1
MDA-MB-435 = assay: Growth inhibition of human MDA-MB-435 cells at 10 uM relative to control; settings: values are per cent of control; how it was run: as §1
M14 = assay: Growth inhibition of human M14 cells at 10 uM relative to control; settings: values are per cent of control; how it was run: as §1
T47D = assay: Growth inhibition of human T47D cells at 10 uM relative to control; settings: values are per cent of control; how it was run: as §2
SK-MEL-2 = assay: Growth inhibition of human SK-MEL-2 cells at 10 uM relative to control; settings: values are per cent of control; how it was run: as §1
SF-268 = assay: Growth inhibition of human SF268 cells at 10 uM relative to control; settings: values are per cent of control; how it was run: as §1
SF-539 = assay: Growth inhibition of human SF539 cells at 10 uM relative to control; settings: values are per cent of control; how it was run: as §1
NCI-H522 = assay: Growth inhibition of human NCI-H522 cells at 10 uM relative to control; settings: values are per cent of control; how it was run: as §1
KM12 = assay: Growth inhibition of human KM12 cells at 10 uM relative to control; settings: values are per cent of control; how it was run: as §1
UO-31 = assay: Growth inhibition of human UO31 cells at 10 uM relative to control; settings: values are per cent of control; how it was run: as §2
MDA-MB-231 = assay: Growth inhibition of human MDA-MB-231 cells at 10 uM relative to control; settings: values are per cent of control; how it was run: as §1
SF-295 = assay: Growth inhibition of human SF295 cells at 10 uM relative to control; settings: values are per cent of control; how it was run: as §1
NCI-H23 = assay: Growth inhibition of human NCI-H23 cells at 10 uM relative to control; settings: values are per cent of control; how it was run: as §1
NCI-H322M = assay: Growth inhibition of human NCI-H322M cells at 10 uM relative to control; settings: values are per cent of control; how it was run: as §1
SK-MEL-5 = assay: Growth inhibition of human SK-MEL-5 cells at 10 uM relative to control; settings: values are per cent of control; how it was run: as §1
COLO 205 = assay: Growth inhibition of human COLO205 cells at 10 uM relative to control; settings: values are per cent of control; how it was run: as §1
HCT-116 = assay: Growth inhibition of human HCT116 cells at 10 uM relative to control; settings: values are per cent of control; how it was run: as §1
MCF7 = assay: Growth inhibition of human MCF7 cells at 10 uM relative to control; settings: values are per cent of control; how it was run: as §1
SK-MEL-28 = assay: Growth inhibition of human SK-MEL-28 cells at 10 uM relative to control; settings: values are per cent of control; how it was run: as §1
K562 = assay: Growth inhibition of human K562 cells at 10 uM relative to control; settings: values are per cent of control; how it was run: as §1
A498 = assay: Growth inhibition of human A498 cells at 10 uM relative to control; settings: values are per cent of control; how it was run: as §1
786-0 = assay: Growth inhibition of human 786-0 cells at 10 uM relative to control; settings: values are per cent of control; how it was run: as §1
Malme-3M = assay: Growth inhibition of human MALME-3M cells at 10 uM relative to control; settings: values are per cent of control; how it was run: as §1
TK-10 = assay: Growth inhibition of human TK10 cells at 10 uM relative to control; settings: values are per cent of control; how it was run: as §2
MOLT-4 = assay: Growth inhibition of human MOLT4 cells at 10 uM relative to control; settings: values are per cent of control; how it was run: as §1
SW-620 = assay: Growth inhibition of human SW620 cells at 10 uM relative to control; settings: values are per cent of control; how it was run: as §2
UACC-62 = assay: Growth inhibition of human UACC62 cells at 10 uM relative to control; settings: values are per cent of control; how it was run: as §2
[1] = Growth inhibition of human RPMI8266 cells at 10 uM relative to control; settings: values are per cent of control; how it was run: as §1
EKVX = assay: Growth inhibition of human EKVX cells at 10 uM relative to control; settings: values are per cent of control; how it was run: as §1
IGROV-1 = assay: Growth inhibition of human IGROV1 cells at 10 uM relative to control; settings: values are per cent of control; how it was run: as §1
CAKI-1 = assay: Growth inhibition of human Caki1 cells at 10 uM relative to control; settings: values are per cent of control; how it was run: as §1
UACC-257 = assay: Growth inhibition of human UACC257 cells at 10 uM relative to control; settings: values are per cent of control; how it was run: as §2
HOP-62 = assay: Growth inhibition of human HOP62 cells at 10 uM relative to control; settings: values are per cent of control; how it was run: as §1
SK-OV-3 = assay: Growth inhibition of human SKOV3 cells at 10 uM relative to control; settings: values are per cent of control; how it was run: as §1
OVCAR-8 = assay: Growth inhibition of human OVCAR8 cells at 10 uM relative to control; settings: values are per cent of control; how it was run: as §1
cells = settings: Homo sapiens, Cancer cell lines
ACHN = assay: Growth inhibition of human ACHN cells at 10 uM relative to control; settings: values are per cent of control; how it was run: as §1
OVCAR-3 = assay: Growth inhibition of human OVCAR-3 cells at 10 uM relative to control; settings: values are per cent of control; how it was run: as §1
MDA-MB-468 = assay: Growth inhibition of human MDA-MB-468 cells at 10 uM relative to control; settings: values are per cent of control; how it was run: as §1
OVCAR-5 = assay: Growth inhibition of human OVCAR5 cells at 10 uM relative to control; settings: values are per cent of control; how it was run: as §1
PC-3 = assay: Growth inhibition of human PC3 cells at 10 uM relative to control; settings: values are per cent of control; how it was run: as §1
[2] = Growth inhibition of human Hs 578T cells at 10 uM relative to control; settings: values are per cent of control; how it was run: as §1

## O=C(NO)c1cn(C/C=C/c2ccccc2)nn1
HL-60(TB)
  growth, % of control at 10 µM: 94.5%
HT-29
  growth, % of control at 10 µM: 104%
DU-145
  growth, % of control at 10 µM: 167%
SN12C
  growth, % of control at 10 µM: 95.3%
CCRF-CEM
  growth, % of control at 10 µM: 61%
NCI/ADR-RES
  growth, % of control at 10 µM: 107%
SNB-19
  growth, % of control at 10 µM: 94.9%
HCT-15
  growth, % of control at 10 µM: 98.8%
SNB-75
  growth, % of control at 10 µM: 79.8%
NCI-H226
  growth, % of control at 10 µM: 91.1%
HCC 2998
  growth, % of control at 10 µM: 105%
A549
  growth, % of control at 10 µM: 107%
U-251
  growth, % of control at 10 µM: 90.1%
NCI-H460
  growth, % of control at 10 µM: 131%
BT-549
  growth, % of control at 10 µM: 107%
OVCAR-4
  growth, % of control at 10 µM: 94.3%
LOX IMVI
  growth, % of control at 10 µM: 90.2%
MDA-MB-435
  growth, % of control at 10 µM: 103%
M14
  growth, % of control at 10 µM: 106%
T47D
  growth, % of control at 10 µM: 97.8%
SK-MEL-2
  growth, % of control at 10 µM: 95.7%
SF-268
  growth, % of control at 10 µM: 92.8%
SF-539
  growth, % of control at 10 µM: 135%
NCI-H522
  growth, % of control at 10 µM: 92.5%
KM12
  growth, % of control at 10 µM: 104%
UO-31
  growth, % of control at 10 µM: 72.7%
MDA-MB-231
  growth, % of control at 10 µM: 96.1%
SF-295
  growth, % of control at 10 µM: 108%
NCI-H23
  growth, % of control at 10 µM: 104%
NCI-H322M
  growth, % of control at 10 µM: 109%
SK-MEL-5
  growth, % of control at 10 µM: 148%
COLO 205
  growth, % of control at 10 µM: 133%
HCT-116
  growth, % of control at 10 µM: 100%
MCF7
  growth, % of control at 10 µM: 122%
SK-MEL-28
  growth, % of control at 10 µM: 104%
K562
  growth, % of control at 10 µM: 119%
A498
  growth, % of control at 10 µM: 95.2%
786-0
  growth, % of control at 10 µM: 132%
Malme-3M
  growth, % of control at 10 µM: 110%
TK-10
  growth, % of control at 10 µM: 130%
MOLT-4
  growth, % of control at 10 µM: 79.6%
SW-620
  growth, % of control at 10 µM: 98.4%
UACC-62
  growth, % of control at 10 µM: 102%
[1]
  growth, % of control at 10 µM: 94.5%
EKVX
  growth, % of control at 10 µM: 89.9%
IGROV-1
  growth, % of control at 10 µM: 89.4%
CAKI-1
  growth, % of control at 10 µM: 95%
UACC-257
  growth, % of control at 10 µM: 125%
HOP-62
  growth, % of control at 10 µM: 92.4%
SK-OV-3
  growth, % of control at 10 µM: 107%
OVCAR-8
  growth, % of control at 10 µM: 106%
cells
  inhibition at 10 µM: > 95%
ACHN
  growth, % of control at 10 µM: 101%
OVCAR-3
  growth, % of control at 10 µM: 97.1%
MDA-MB-468
  growth, % of control at 10 µM: 105%
OVCAR-5
  growth, % of control at 10 µM: 104%
PC-3
  growth, % of control at 10 µM: 77.6%
[2]
  growth, % of control at 10 µM: 95.5%
